# In ChEMBL document CHEMBL3046951, “Volatile constituents from the leaves of Callicarpa japonica Thunb. and their antibacterial activities” (2004):
# Columns and labels:
# Format in all cases: functional
# Listeria monocytogenes [1] = assay: Antimicrobial activity against Listeria monocytogenes ATCC 19111 assessed as growth inhibition rate at 5.8 mg/l after 72 hr by spectrophotometry; settings: ATCC 19111, 72 h, read-out: GI
# How it was run: (§1)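 L. monocytogenes was grown at 30 °C in tryptic soy broth, subcultured for 18 h, and exposed to pure volatile compounds (>95% purity). Growth was followed by Bioscreen C optical density every 24 h for 72 h against a 10% Tween 80 control.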
# Vibrio parahaemolyticus [2] = assay: Antimicrobial activity against Vibrio parahaemolyticus ATCC 33844 assessed as growth inhibition rate at 5.8 mg/l after 72 hr by spectrophotometry; settings: ATCC 33844, 72 h, read-out: GI
# Escherichia coli [3] = assay: Antimicrobial activity against Escherichia coli O157:H7 ATCC 43894 assessed as growth inhibition rate at 5.8 mg/l after 72 hr by spectrophotometry; settings: O157:H7 ATCC 43894, 72 h, read-out: GI
# Salmonella typhimurium [4] = assay: Antimicrobial activity against Salmonella enterica subsp. enterica serovar Typhimurium ATCC 14028 assessed as growth inhibition rate at 5.8 mg/l after 72 hr by spectrophotometry; settings: ATCC 14028, 72 h, read-out: GI
# Bacillus cereus [5] = assay: Antimicrobial activity against Bacillus cereus ATCC 11778 assessed as growth inhibition rate at 5.8 mg/l after 72 hr by spectrophotometry; settings: ATCC 11778, 72 h, read-out: GI
# How it was run: (§2)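 Pure volatile compounds (purity >95%; one at 90%) were tested against B. cereus ATCC 11778. The strain was grown at 30 °C in nutrient broth for 24 h, then subcultured for 18 h. Optical density was read in a Bioscreen C every 24 h for 72 h, with 10% Tween 80 as the control.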
# Staphylococcus aureus [6] = assay: Antimicrobial activity against Staphylococcus aureus ATCC 25923 assessed as growth inhibition rate at 5.8 mg/l after 72 hr by spectrophotometry; settings: ATCC 25923, 72 h, read-out: GI
# Listeria monocytogenes [7] = assay: Antimicrobial activity against Listeria monocytogenes ATCC 19111 assessed as growth inhibition rate at 4.44 mg/l after 72 hr by spectrophotometry; settings: ATCC 19111, 72 h, read-out: GI; how it was run: as §1
# Staphylococcus aureus [8] = assay: Antimicrobial activity against Staphylococcus aureus ATCC 25923 assessed as growth inhibition rate at 4.44 mg/l after 72 hr by spectrophotometry; settings: ATCC 25923, 72 h, read-out: GI
# Vibrio parahaemolyticus [9] = assay: Antimicrobial activity against Vibrio parahaemolyticus ATCC 33844 assessed as growth inhibition rate at 4.44 mg/l after 72 hr by spectrophotometry; settings: ATCC 33844, 72 h, read-out: GI
# Escherichia coli [10] = assay: Antimicrobial activity against Escherichia coli O157:H7 ATCC 43894 assessed as growth inhibition rate at 4.44 mg/l after 72 hr by spectrophotometry; settings: O157:H7 ATCC 43894, 72 h, read-out: GI
# Bacillus cereus [11] = assay: Antimicrobial activity against Bacillus cereus ATCC 11778 assessed as growth inhibition rate at 4.44 mg/l after 72 hr by spectrophotometry; settings: ATCC 11778, 72 h, read-out: GI; how it was run: as §2
# Salmonella typhimurium [12] = assay: Antimicrobial activity against Salmonella enterica subsp. enterica serovar Typhimurium ATCC 14028 assessed as growth inhibition rate at 4.44 mg/l after 72 hr by spectrophotometry; settings: ATCC 14028, 72 h, read-out: GI
# How it was run: (§3)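 Salmonella Typhimurium ATCC 14028 grown in nutrient broth at 30 °C, precultured 24 h, then subcultured 1:100 for 18 h before testing. Single volatile compounds (>95% pure) were added. OD was read every 24 h over 72 h in a Bioscreen C, with 10% Tween 80 as the comparison control.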
# Listeria monocytogenes [13] = assay: Antimicrobial activity against Listeria monocytogenes ATCC 19111 assessed as growth inhibition rate at 1.72 mg/l after 72 hr by spectrophotometry; settings: ATCC 19111, 72 h, read-out: GI; how it was run: as §1
# Staphylococcus aureus [14] = assay: Antimicrobial activity against Staphylococcus aureus ATCC 25923 assessed as growth inhibition rate at 1.72 mg/l after 72 hr by spectrophotometry; settings: ATCC 25923, 72 h, read-out: GI
# Vibrio parahaemolyticus [15] = assay: Antimicrobial activity against Vibrio parahaemolyticus ATCC 33844 assessed as growth inhibition rate at 1.72 mg/l after 72 hr by spectrophotometry; settings: ATCC 33844, 72 h, read-out: GI
# Escherichia coli [16] = assay: Antimicrobial activity against Escherichia coli O157:H7 ATCC 43894 assessed as growth inhibition rate at 1.72 mg/l after 72 hr by spectrophotometry; settings: O157:H7 ATCC 43894, 72 h, read-out: GI
# Salmonella typhimurium [17] = assay: Antimicrobial activity against Salmonella enterica subsp. enterica serovar Typhimurium ATCC 14028 assessed as growth inhibition rate at 1.72 mg/l after 72 hr by spectrophotometry; settings: ATCC 14028, 72 h, read-out: GI; how it was run: as §3
# Bacillus cereus [18] = assay: Antimicrobial activity against Bacillus cereus ATCC 11778 assessed as growth inhibition rate at 1.72 mg/l after 72 hr by spectrophotometry; settings: ATCC 11778, 72 h, read-out: GI; how it was run: as §2
# Listeria monocytogenes [19] = assay: Antimicrobial activity against Listeria monocytogenes ATCC 19111 assessed as growth inhibition rate at 6.32 mg/l after 72 hr by spectrophotometry; settings: ATCC 19111, 72 h, read-out: GI; how it was run: as §1
# Staphylococcus aureus [20] = assay: Antimicrobial activity against Staphylococcus aureus ATCC 25923 assessed as growth inhibition rate at 6.32 mg/l after 72 hr by spectrophotometry; settings: ATCC 25923, 72 h, read-out: GI
# Vibrio parahaemolyticus [21] = assay: Antimicrobial activity against Vibrio parahaemolyticus ATCC 33844 assessed as growth inhibition rate at 6.32 mg/l after 72 hr by spectrophotometry; settings: ATCC 33844, 72 h, read-out: GI
# Escherichia coli [22] = assay: Antimicrobial activity against Escherichia coli O157:H7 ATCC 43894 assessed as growth inhibition rate at 6.32 mg/l after 72 hr by spectrophotometry; settings: O157:H7 ATCC 43894, 72 h, read-out: GI
# Salmonella typhimurium [23] = assay: Antimicrobial activity against Salmonella enterica subsp. enterica serovar Typhimurium ATCC 14028 assessed as growth inhibition rate at 6.32 mg/l after 72 hr by spectrophotometry; settings: ATCC 14028, 72 h, read-out: GI
# Bacillus cereus [24] = assay: Antimicrobial activity against Bacillus cereus ATCC 11778 assessed as growth inhibition rate at 6.32 mg/l after 72 hr by spectrophotometry; settings: ATCC 11778, 72 h, read-out: GI; how it was run: as §2
# Listeria monocytogenes [25] = assay: Antimicrobial activity against Listeria monocytogenes ATCC 19111 assessed as growth inhibition rate at 13.04 mg/l after 72 hr by spectrophotometry; settings: ATCC 19111, 72 h, read-out: GI; how it was run: as §1
# Vibrio parahaemolyticus [26] = assay: Antimicrobial activity against Vibrio parahaemolyticus ATCC 33844 assessed as growth inhibition rate at 13.04 mg/l after 72 hr by spectrophotometry; settings: ATCC 33844, 72 h, read-out: GI
# Escherichia coli [27] = assay: Antimicrobial activity against Escherichia coli O157:H7 ATCC 43894 assessed as growth inhibition rate at 13.04 mg/l after 72 hr by spectrophotometry; settings: O157:H7 ATCC 43894, 72 h, read-out: GI
# Salmonella typhimurium [28] = assay: Antimicrobial activity against Salmonella enterica subsp. enterica serovar Typhimurium ATCC 14028 assessed as growth inhibition rate at 13.04 mg/l after 72 hr by spectrophotometry; settings: ATCC 14028, 72 h, read-out: GI; how it was run: as §3
# Bacillus cereus [29] = assay: Antimicrobial activity against Bacillus cereus ATCC 11778 assessed as growth inhibition rate at 13.04 mg/l after 72 hr by spectrophotometry; settings: ATCC 11778, 72 h, read-out: GI; how it was run: as §2
# Staphylococcus aureus [30] = assay: Antimicrobial activity against Staphylococcus aureus ATCC 25923 assessed as growth inhibition rate at 13.04 mg/l after 72 hr by spectrophotometry; settings: ATCC 25923, 72 h, read-out: GI
structure (smiles),measurement,setting,value
C=CC(O)CC (stereo not given),inhibition of growth at 5.8 µg/mL,Listeria monocytogenes [1],0.4%
same,inhibition of growth at 5.8 µg/mL,Vibrio parahaemolyticus [2],1.9%
same,inhibition of growth at 5.8 µg/mL,Escherichia coli [3],0%
same,inhibition of growth at 5.8 µg/mL,Salmonella typhimurium [4],5%
same,inhibition of growth at 5.8 µg/mL,Bacillus cereus [5],9.3%
same,inhibition of growth at 5.8 µg/mL,Staphylococcus aureus [6],2.4%
CC1=CC[C@@H]2C[C@H]1C2(C)C [1R-(+)-ALPHA-PINENE],inhibition of growth at 4.44 µg/mL,Listeria monocytogenes [7],0%
same,inhibition of growth at 4.44 µg/mL,Staphylococcus aureus [8],20.8%
same,inhibition of growth at 4.44 µg/mL,Vibrio parahaemolyticus [9],10.7%
same,inhibition of growth at 4.44 µg/mL,Escherichia coli [10],0%
same,inhibition of growth at 4.44 µg/mL,Bacillus cereus [11],0%
same,inhibition of growth at 4.44 µg/mL,Salmonella typhimurium [12],5.2%
"CCC(=O)C(C)=O [2,3-PENTANEDIONE]",inhibition of growth at 1.72 µg/mL,Listeria monocytogenes [13],26.2%
same,inhibition of growth at 1.72 µg/mL,Staphylococcus aureus [14],47.4%
same,inhibition of growth at 1.72 µg/mL,Vibrio parahaemolyticus [15],39.3%
same,inhibition of growth at 1.72 µg/mL,Escherichia coli [16],9.6%
same,inhibition of growth at 1.72 µg/mL,Salmonella typhimurium [17],25.5%
same,inhibition of growth at 1.72 µg/mL,Bacillus cereus [18],26.9%
CCCCCC(=O)CC [3-OCTANONE],inhibition of growth at 6.32 µg/mL,Listeria monocytogenes [19],0%
same,inhibition of growth at 6.32 µg/mL,Staphylococcus aureus [20],5.2%
same,inhibition of growth at 6.32 µg/mL,Vibrio parahaemolyticus [21],0%
same,inhibition of growth at 6.32 µg/mL,Escherichia coli [22],3.1%
same,inhibition of growth at 6.32 µg/mL,Salmonella typhimurium [23],5.1%
same,inhibition of growth at 6.32 µg/mL,Bacillus cereus [24],0%
C=C1CC[C@@H]2C[C@H]1C2(C)C [(+)-BETA-PINENE],inhibition of growth at 13.04 µg/mL,Listeria monocytogenes [25],2.8%
same,inhibition of growth at 13.04 µg/mL,Vibrio parahaemolyticus [26],45.1%
same,inhibition of growth at 13.04 µg/mL,Escherichia coli [27],3.4%
same,inhibition of growth at 13.04 µg/mL,Salmonella typhimurium [28],14.9%
same,inhibition of growth at 13.04 µg/mL,Bacillus cereus [29],0%
same,inhibition of growth at 13.04 µg/mL,Staphylococcus aureus [30],17.6%
